Here are results for four substances from ChEMBL document CHEMBL2406905, “Improving the antibacterial activity and selectivity of an ultra short peptide by hydrophobic and hydrophilic amino acid stretches” (Bioorg Med Chem Lett, 2013).

Series [1] is described as follows: (§1) Antibacterial activity against Vibrio cholerae non-O1 non-O139 assessed as growth inhibition after 24 hrs. The class given is functional. Conditions: Vibrio cholerae, non-O139, 24 h.
For series [2], the system named is Staphylococcus epidermidis. The series is described as follows: Bactericidal activity against Staphylococcus epidermidis ATCC 12228 assessed as reduction in CFU at 23 ug/mL after 48 hrs. On the set-up: scale not given: the % may be the effect or the level left. The class given is functional. In a few lines: (§2)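 After the 24 h, 37 °C broth-microdilution exposure (log-phase inoculum at OD600 0.001, peptide in 20 mM Tris–HCl pH 7.4), 5 μL from each well was plated on agar and incubated at 37 °C for 48 h. 100% bactericidal concentration was the concentration giving a 99.9% CFU reduction from the starting inoculum.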

A short description of series [3]: Hemolytic activity in human RBC at 1 to 91 ug/ml. In kind it is ADME, cell-based. As to conditions: erythrocyte. In a few lines: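 Human red blood cells were exposed to peptide. Minimal hemolytic concentration was taken as the lowest peptide concentration producing 5% hemolysis.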
Series [4] has as its system Pseudomonas aeruginosa. The series is described as follows: Antibacterial activity against Pseudomonas aeruginosa ATCC 27853 assessed as growth inhibition after 24 hrs. In kind it is functional. Put shortly:
(§3)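 Log-phase bacteria adjusted to OD600 0.001 in nutrient broth. Peptide dilutions in 20 mM Tris–HCl pH 7.4 were added; buffer alone served as control. Incubation was 37 °C for 24 h. % inhibition was calculated from the OD600 change (24 h minus time zero) relative to the control change. MIC was the concentration giving >90% growth inhibition.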

Series [5] is described as follows: Therapeutic index, ratio of MHC for human RBC to MIC for Pseudomonas aeruginosa ATCC 27853. Conditions: human red blood cells (RBC), read-out: TI. Put shortly:
(§4)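 Index was calculated as MHC/MIC. MHC was the lowest peptide concentration producing 5% hemolysis of human red blood cells. MIC was the concentration giving >90% inhibition of bacterial growth (OD600) after 24 h at 37 °C in nutrient broth, with bacteria starting at OD600 0.001.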

Series [6] is described as follows: Therapeutic index, ratio of MHC for human RBC to MIC for Escherichia coli ATCC 25922. As to conditions: human red blood cells (RBC), read-out: TI. In a few lines:
as §4

For series [7], the system named is Staphylococcus epidermidis. The series is described as follows: Antibacterial activity against Staphylococcus epidermidis ATCC 12228 assessed as growth inhibition after 24 hrs. In kind it is functional. As to conditions: Staphylococcus epidermidis, ATCC 12228, 24 h. In a few lines:
as §3

Series [8] relates to Salmonella typhi. The series is described as follows: Antibacterial activity against Salmonella typhi DMST 22842 assessed as growth inhibition after 24 hrs. In kind it is functional, Salmonella enterica subsp. enterica serovar Typhi. Conditions: for MIC90: Salmonella enterica, DMST 22842, 24 h.
A short description of series [9]: Therapeutic index, ratio of MHC for human RBC to MIC for Staphylococcus epidermidis ATCC 12228. Conditions: human red blood cells (RBC), read-out: TI. Put shortly:
as §4

Series [10] in a line: Therapeutic index, ratio of MHC for human RBC to MIC for Salmonella typhi DMST 22842. Conditions: human red blood cells (RBC), read-out: TI. In a few lines: as §4
The subject of series [11] is Vero. The series is described as follows: Cytotoxicity against african green monkey Vero cells assessed as cell viability at 1 to 91 ug/ml after 48 hrs by MTT assay. In kind it is cell-based. As to conditions: chlorocebus sabaeus. In a few lines: (§5)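 Monolayer cell viability was read by MTT. Results are given as mean ± SEM (n = 8). Significance was tested by one-way ANOVA with Scheffe's multiple range test (p < 0.05).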

Series [12] has as its system Escherichia coli. The series is described as follows: Bactericidal activity against Escherichia coli ATCC 25922 assessed as reduction in CFU at 11 ug/mL after 48 hrs. In kind it is functional. On the set-up: scale not given: the % may be the effect or the level left. Put shortly:
as §2

Series [13] in a line: Therapeutic index, ratio of MHC for human RBC to MIC for Vibrio cholerae non-O1 non-O139. As to conditions: human red blood cells (RBC), read-out: TI. Put shortly: as §4
Series [14] can be described thus: Therapeutic index, ratio of MHC for human RBC to MIC for Staphylococcus aureus ATCC 25923. As to conditions: human red blood cells (RBC), read-out: TI. Put shortly: as §4
The test system of series [15] is RAW264.7. Briefly: Cytotoxicity against mouse RAW264.7 cells assessed as cell viability at 1 to 91 ug/ml after 48 hrs by MTT assay. The class given is cell-based. Conditions: raw264.7, 48 h. Put shortly: as §5
On the technique in general: Tetrazolium assays rely on reduction of a dye to a coloured formazan, in cell work by metabolically active cells.

Series [16] has as its system Staphylococcus aureus. Briefly: Antibacterial activity against Staphylococcus aureus ATCC 25923 assessed as growth inhibition after 24 hrs. As to conditions: for MIC90: Staphylococcus aureus, ATCC 25923, 24 h. The class given is functional. In a few lines: as §3
Series [17] deals with Escherichia coli. The series is described as follows: Antibacterial activity against Escherichia coli ATCC 25922 assessed as appearance of blebs on cell surface at 10 X MIC after 1 min by SEM analysis. In kind it is functional, organism-based. Put shortly:
(§6)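 Bacterial suspension at OD600 0.1 was exposed to peptide at 10× MIC for 1 min and 60 min. The negative control was 20 mM Tris–HCl buffer. Cell morphology was then examined by scanning electron microscopy.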

Series [18] relates to Escherichia coli. The series is described as follows: Antibacterial activity against Escherichia coli ATCC 25922 assessed as growth inhibition after 24 hrs. Conditions: Escherichia coli, ATCC 25922, 24 h. In kind it is functional. In a few lines:
as §3

The test system of series [19] is Vibrio cholerae non-O1. The series is described as §1. The class given is functional.
For series [20], the system named is Salmonella typhi. Briefly: Bactericidal activity against Salmonella typhi DMST 22842 assessed as reduction in CFU at 23 ug/mL after 48 hrs. The class given is functional, Salmonella enterica subsp. enterica serovar Typhi. On the set-up: scale not given: the % may be the effect or the level left. In a few lines: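 Bacteria at OD600 0.001 in nutrient broth were exposed to peptide in 20 mM Tris–HCl (pH 7.4) at 37 °C for 24 h. A sample from each well was then plated on agar and incubated at 37 °C for 48 h. Bactericidal activity was taken as a 99.9% CFU reduction versus the starting inoculum.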

Series [21] has as its system Staphylococcus epidermidis. The series is described as follows: Antibacterial activity against Staphylococcus epidermidis ATCC 12228 assessed as appearance of rough and wavy cell morphology at 10 X MIC after 1 min by SEM analysis. In kind it is functional, organism-based. In a few lines: as §6
Series [22] has as its system Salmonella typhi. Briefly: Antibacterial activity against Salmonella typhi DMST 22842 assessed as appearance of rough and wavy cell morphology at 10 X MIC after 1 min by SEM analysis. Conditions: Salmonella enterica subsp. enterica serovar Typhi. In kind it is functional, organism-based. Put shortly:
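Bacterial suspension (OD600 0.1) was incubated with peptide at 10×MIC for 1 and 60 min, with 20 mM Tris–HCl buffer as negative control. Cell morphology was examined by scanning electron microscopy.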

The subject of series [23] is Escherichia coli. Briefly: Bactericidal activity against Escherichia coli ATCC 25922 assessed as reduction in CFU at 46 ug/mL after 48 hrs. The class given is functional. Further details: scale not given: the % may be the effect or the level left. In a few lines:
as §2

Activity calls are given as the source filed them. The rule behind the calls is not given here.

A word on the MIC90: it is the lowest concentration that inhibits either 90% of growth or 90% of the strains tested, depending on the study. With H-NGVQPKYKWWKWWKKWW-NH2, the MIC90 in [1] came to 11 µg/mL; in [4] (Pseudomonas aeruginosa, ATCC 27853, 24 h) it was 91 µg/mL; in [7], 23 µg/mL; in series [8] it was 23 µg/mL; in series [16], 46 µg/mL; in [18], 11 µg/mL. The Activity was 100% in series [2]; “Non-toxic” in series [3]; “Non-toxic” in series [11]; 100% in series [12]; “Non-toxic” in series [15]. Also, the selectivity ratio came to 0.5 in [5]; 4 in series [6]; 2 in series [9]; 2 in [10]; 4 in series [13]; 1 in series [14]. Also, the result in [17] was Active.

Consider H-NGVQPKYKWWKWWKKWWW-NH2, for which the MIC90 result in series [19] and in series [4] was “inactive” in each case. Moreover, the Activity in [2] is given as 100%; in series [3], “Toxic”; in series [12] it was 100%; in series [20] it was 100%. Moreover, the selectivity ratio in series [6] was 2; in [9], 1; in series [10], 1; in series [14], below 0.5. The MIC90 in [7] is 23 µg/mL; in series [8] it was 23 µg/mL; in [16], above 91 µg/mL; in [18], 11 µg/mL. For the same substance, the “growth inhibition (GI)” value in series [16] is reported as below 90%. In addition, the outcome in series [17] was Active.

As for H-NGVQPKYRWWRWWRRWW-NH2, the MIC90 in series [1] was 46 µg/mL; in series [7], 23 µg/mL; in series [8] it was 23 µg/mL; in [16], 91 µg/mL; in series [18] it was 46 µg/mL. Moreover, the result in series [2], in series [21] and in series [22] was Active. Besides, the Activity result is reported as “Non-toxic” in [3], 100% in series [23], “Non-toxic” in [11] and “Non-toxic” in series [15]. The MIC90 entry in [4] is “inactive”. For the same substance, the selectivity ratio is 1 in series [6]; 2 in series [9]; 2 in series [10]; 1 in [13]; 0.5 in series [14].

H-NGVQPKYRWWRWWRRWW-OH: the MIC90 result in [19] and in [4] was “inactive” throughout. Besides, the result in series [2], in series [21] and in series [22] was Active. In addition, the Activity result in series [3] is recorded as “Toxic”; in [23], 100%; in series [11] it was “Toxic”; in [15], “Toxic”. The selectivity ratio in [6] was 0.5; in series [9] it was 1; in [10], below 0.25; in series [14], below 0.25. In addition, the MIC90 was 23 µg/mL in [7], above 91 µg/mL in series [8], above 91 µg/mL in series [16] and 46 µg/mL in series [18]. For the same substance, the “growth inhibition (GI)” value in [8] and in [16] was below 90% each time.
